This experiment has as its target T1, Period circadian protein homolog 2 (Homo sapiens, UniProt O15055).
T1 sequence (O15055 whole entry): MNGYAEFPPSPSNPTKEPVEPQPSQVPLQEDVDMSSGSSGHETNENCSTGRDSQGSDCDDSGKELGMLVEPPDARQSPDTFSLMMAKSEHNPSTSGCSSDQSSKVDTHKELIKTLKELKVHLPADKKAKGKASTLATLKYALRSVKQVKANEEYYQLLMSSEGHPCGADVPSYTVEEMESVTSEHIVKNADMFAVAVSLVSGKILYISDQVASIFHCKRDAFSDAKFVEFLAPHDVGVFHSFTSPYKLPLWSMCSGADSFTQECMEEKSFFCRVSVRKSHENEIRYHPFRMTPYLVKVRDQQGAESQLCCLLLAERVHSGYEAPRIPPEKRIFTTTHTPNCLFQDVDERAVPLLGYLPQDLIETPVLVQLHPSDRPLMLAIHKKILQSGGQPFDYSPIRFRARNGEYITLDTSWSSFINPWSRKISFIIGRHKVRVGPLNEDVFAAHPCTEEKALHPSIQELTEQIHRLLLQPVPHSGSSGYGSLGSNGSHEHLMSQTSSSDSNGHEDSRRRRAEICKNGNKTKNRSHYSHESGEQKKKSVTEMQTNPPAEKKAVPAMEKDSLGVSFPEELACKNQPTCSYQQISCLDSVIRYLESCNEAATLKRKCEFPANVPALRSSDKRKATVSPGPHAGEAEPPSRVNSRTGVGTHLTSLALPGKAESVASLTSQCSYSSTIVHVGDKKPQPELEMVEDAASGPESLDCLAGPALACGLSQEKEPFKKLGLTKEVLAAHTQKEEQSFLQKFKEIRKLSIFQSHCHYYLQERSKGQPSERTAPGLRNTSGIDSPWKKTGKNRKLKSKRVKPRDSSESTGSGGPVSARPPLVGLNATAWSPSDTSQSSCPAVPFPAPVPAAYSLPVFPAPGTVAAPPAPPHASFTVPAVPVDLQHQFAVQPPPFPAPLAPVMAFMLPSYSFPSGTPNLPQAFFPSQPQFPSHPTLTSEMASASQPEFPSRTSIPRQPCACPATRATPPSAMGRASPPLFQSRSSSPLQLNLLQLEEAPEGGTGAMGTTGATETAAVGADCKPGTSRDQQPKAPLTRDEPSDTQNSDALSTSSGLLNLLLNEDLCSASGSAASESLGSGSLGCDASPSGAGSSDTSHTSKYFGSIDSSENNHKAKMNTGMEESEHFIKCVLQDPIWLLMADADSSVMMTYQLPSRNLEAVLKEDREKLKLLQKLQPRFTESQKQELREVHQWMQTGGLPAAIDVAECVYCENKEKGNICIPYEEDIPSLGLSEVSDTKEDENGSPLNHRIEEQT
Description: Reduction of amplitude effect of PER2 in human U2OS cells harboring Per2-dLuc luciferase reporter gene assessed as effects on circadian rhythms. Summed up: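 Human osteosarcoma U2OS cells carrying a Per2-dLuc luciferase reporter, treated continuously; circadian luminescence rhythm amplitude followed. 8-point threefold dilution series; EC50 taken as concentration giving 50% of the compound's own maximal response (titrations without plateau give no EC50).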

In BindingDB's records for doi:10.1016/j.bmcl.2015.12.102 (Reset Therapeutics, 2016) one finds EC50 data, which are given here for 41 molecules.

As a reminder, the pEC50 is the EC50 on a negative log10 scale, so that one unit is a factor of ten.

pEC50: −log10 of the molar value.

As for `O=S(=O)(C1CCCCC1)N(Cc1ccco1)CC(O)Cn1c2ccccc2c2ccccc21` (stereo unspecified), the pEC50 is 6.00. On to `CCN(CC(O)Cn1c2ccccc2c2ccccc21)S(C)(=O)=O` (stereo unspecified), for which the negative-log EC50 (pEC50) was 6.30. With `CC(C)CN(CC(O)Cn1c2ccccc2c2ccccc21)S(C)(=O)=O` (stereo unspecified), the pEC50 was 6.75. For `O=S1(=O)NCCN1CC(O)Cn1c2ccccc2c2ccccc21` (stereo unspecified), the pEC50 is 7.38. With `O=S1(=O)NCCCN1CC(O)Cn1c2ccccc2c2ccccc21` (stereo unspecified), the pEC50 is 6.42. In the case of `O=S1(=O)CCN1CC(O)Cn1c2ccccc2c2ccccc21` (stereo unspecified), the pEC50 is 6.72. With `CS(=O)(=O)N(CC(O)Cn1c2ccccc2c2ccccc21)c1cccc(F)c1` (stereo unspecified), the pEC50 is 6.40. For the molecule `CN1CCCN(CC(O)Cn2c3ccccc3c3ccccc32)S1(=O)=O` (stereo unspecified), the pEC50 was 6.14. As for `O=S1(=O)CCCCN1CC(O)Cn1c2ccccc2c2ccccc21` (stereo unspecified), the pEC50 is 6.76.

Regarding `CS(=O)(=O)N(CC(O)Cn1c2ccccc2c2ccccc21)C1CCCC1` (stereo unspecified), the negative-log EC50 (pEC50) was 6.51. For the molecule `CC(C)S(=O)(=O)N(Cc1ccco1)CC(O)Cn1c2ccccc2c2ccccc21` (stereo unspecified), the pEC50 was 6.36. Consider `CS(=O)(=O)N(CC(O)Cn1c2ccccc2c2ccccc21)C1CCC(F)(F)CC1` (stereo unspecified), for which the pEC50 is 6.16. Turning to `CS(=O)(=O)N(Cc1ccccc1)CC(O)Cn1c2ccccc2c2ccccc21` (stereo unspecified), the pEC50 was 6.09. Take `O=S(=O)(C1CC1)N(Cc1ccco1)CC(O)Cn1c2ccccc2c2ccccc21` (stereo unspecified): the negative logarithm of the EC50 (pEC50) is 6.25.

Turning to `CS(=O)(=O)N(CC(O)Cn1c2ccccc2c2ccccc21)C1COC1` (stereo unspecified), the pEC50 is 5.45. On to `CC(C)CS(=O)(=O)N(Cc1ccco1)CC(O)Cn1c2ccccc2c2ccccc21` (stereo unspecified), for which the pEC50 is 6.44.

For the molecule `O=S(=O)(Cc1ccccc1)N(Cc1ccco1)CC(O)Cn1c2ccccc2c2ccccc21` (stereo unspecified), the pEC50 is 6.38. Turning to `O=S1(=O)COCCN1CC(O)Cn1c2ccccc2c2ccccc21` (stereo unspecified), the negative-log EC50 (pEC50) is 7.14.

As to `O=S(=O)(c1ccccc1)N(Cc1ccco1)CC(O)Cn1c2ccccc2c2ccccc21` (stereo unspecified), the negative logarithm of the EC50 (pEC50) is 5.96.

Regarding `CS(=O)(=O)N(CC(O)Cn1c2ccccc2c2ccccc21)C1CC1` (stereo unspecified), the pEC50 is 6.35. As for `CS(=O)(=O)N(CC(O)Cn1c2ccccc2c2ccccc21)c1ccc(F)cc1` (stereo unspecified), the pEC50 is 6.03.

Regarding `CS(=O)(=O)N(Cc1ccco1)CC(O)Cn1c2ccccc2c2ccccc21` (stereo unspecified) [N-(3-carbazol-9-yl-2-hydroxypropyl)-N-(furan-2-ylmethyl)methanesulfonamide], the pEC50 is 6.06. Turning to `COCCN(CC(O)Cn1c2ccccc2c2ccccc21)S(C)(=O)=O` (stereo unspecified), the pEC50 was 5.99. With `CCCS(=O)(=O)N(Cc1ccco1)CC(O)Cn1c2ccccc2c2ccccc21` (stereo unspecified), the negative-log EC50 (pEC50) was 6.29. With `CS(=O)(=O)N(CC(O)Cn1c2ccccc2c2ccccc21)C1CCOCC1` (stereo unspecified) the figure was 6.09.

In the case of `CN(CC(O)Cn1c2ccccc2c2ccccc21)S(C)(=O)=O` (stereo unspecified), the negative logarithm of the EC50 (pEC50) was 6.11. As to `CS(=O)(=O)N(CC(O)Cn1c2ccccc2c2ccccc21)C1CC(F)(F)C1` (stereo unspecified), the pEC50 is 5.90. As to `COCCS(=O)(=O)N(Cc1ccco1)CC(O)Cn1c2ccccc2c2ccccc21` (stereo unspecified), the pEC50 is 6.54. For the molecule `CS(=O)(=O)NCC(O)Cn1c2ccccc2c2ccccc21` (stereo unspecified), the pEC50 was 6.32. For the molecule `CCCCS(=O)(=O)N(Cc1ccco1)CC(O)Cn1c2ccccc2c2ccccc21` (stereo unspecified), the negative-log EC50 (pEC50) is 6.43. With `CS(=O)(=O)N(CC(O)Cn1c2ccccc2c2ccccc21)c1ccccc1` (stereo unspecified) the figure was 6.57. For the molecule `O=S1(=O)CCCN1CC(O)Cn1c2ccccc2c2ccccc21` (stereo unspecified), the pEC50 was 6.84.

As to `CCCN(CC(O)Cn1c2ccccc2c2ccccc21)S(C)(=O)=O` (stereo unspecified), the pEC50 was 6.39. As for `CC(C)N(CC(O)Cn1c2ccccc2c2ccccc21)S(C)(=O)=O` (stereo unspecified), the pEC50 was 6.29. In the case of `CN1CCN(CC(O)Cn2c3ccccc3c3ccccc32)S1(=O)=O` (stereo unspecified), the pEC50 is 6.88.

Regarding `CS(=O)(=O)N(CC(O)Cn1c2ccccc2c2ccccc21)c1ccccc1F` (stereo unspecified), the negative-log EC50 (pEC50) was 5.59. As for `CS(=O)(=O)N(CC(O)Cn1c2ccccc2c2ccccc21)c1ccccn1` (stereo unspecified), the pEC50 was < 5.00.

On to `CS(=O)(=O)N(CC(O)Cn1c2ccccc2c2ccccc21)C1CCC1` (stereo unspecified), for which the pEC50 was 6.89. Turning to `O=S(=O)(C1CCOC1)N(Cc1ccco1)CC(O)Cn1c2ccccc2c2ccccc21` (stereo unspecified), the pEC50 is 5.93. `CCS(=O)(=O)N(Cc1ccco1)CC(O)Cn1c2ccccc2c2ccccc21` (stereo unspecified): the pEC50 was 6.71. In the case of `CS(=O)(=O)N(CC(O)Cn1c2ccccc2c2ccccc21)C1CCCCC1` (stereo unspecified), the pEC50 is 6.27.
